Bioassay records from PubChem.
L major viab: Leishmania major promastigote growth inhibition; inhibition, % at 10 µM; 9% of 200,000 active; Leishmania major promastigotes, resazurin fluorescence viability; in the data active = inhibition above about 50%;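 note: promastigotes grown with compound for 44 hours at 28 °C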
Beta cell apopt: blocks beta cell apoptosis; 0.8% of 300,000 active; AID 435005; INS-1E cytokine-induced death, ATP luminescence, 48 h; percent of positive-control rescue, neutral wells zero; protection from apoptosis, % (concentration not given with the values);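 active = Every replicate reaches about 75%, or at least half do and their mean reaches it too, limit read from the data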;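 note: 0% = cytokine-treated negative control wells and 100% = positive control rescue; higher means more ATP so stronger rescue from cytokine killing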
T cruzi repl: blocks replication of Trypanosoma cruzi | T. cruzi beta-gal in NIH3T3, luminescence, 90 h | inhibition, % (concentration not given with the values) | 1.4% of 300,000 active | AID 1885;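 active = mean inhibition across valid replicates above about 55%, limit read from the data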;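 note: signal also drops with host cell toxicity which is not excluded here; 0% = plate median of DMSO wells and 100% = zero luminescence signal; higher percent means less beta-gal luminescence so fewer parasites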
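Read-out: Parasite load inhibition, % | Test system: Mouse NIH/3T3 fibroblasts infected with β-gal-expressing T. cruzi Tulahuen C4 | Amount: 5,000 cells/well | Medium: DMEM, 2% fetal bovine serum | Signal: GalScreen β-gal luminescence, detergent lysis, 60 min | Timing: 3 h attach, ≥90 h co-culture | Also added: Tulahuen C4 trypomastigotes, 5000/well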
CSC inhib: cancer stem cell inhibition; cancer stem cell-like cells viability, luminescence; inhibition, % at 7.5 µM; 1.1% of 300,000 active; AID 2717; in the data active = inhibition above about 75%; tested in HMLE shEcad cells
SKKanGAS inh: blocks kanamycin growth of S. pyogenes SKKanGAS strain; BacTiter-Glo, 6 h; inhibition, % at 7.5 µM; 1.3% of 300,000 active;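 active = mean replicate score, as percent of positive control median, at least 50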;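 note: strain carries kanamycin resistance gene driven by streptokinase promoter and grows in 40 µg/ml kanamycin; loss of luminescence reflects streptokinase promoter inhibition or plain growth inhibition; 0% = median of DMSO wells and 100% = positive control at its reference dose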
Mdm2 MdmX PPI: disrupts the human Mdm2-MdmX interaction; SaOS-2 split-luciferase Mdm2/MdmX complementation, luminescence; inhibition, % at 8 µM; 3% of 330,000 active;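 active = inhibition of at least 50% at 8 µM in the primary screen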
Target sequence (O15151 whole entry, looked up): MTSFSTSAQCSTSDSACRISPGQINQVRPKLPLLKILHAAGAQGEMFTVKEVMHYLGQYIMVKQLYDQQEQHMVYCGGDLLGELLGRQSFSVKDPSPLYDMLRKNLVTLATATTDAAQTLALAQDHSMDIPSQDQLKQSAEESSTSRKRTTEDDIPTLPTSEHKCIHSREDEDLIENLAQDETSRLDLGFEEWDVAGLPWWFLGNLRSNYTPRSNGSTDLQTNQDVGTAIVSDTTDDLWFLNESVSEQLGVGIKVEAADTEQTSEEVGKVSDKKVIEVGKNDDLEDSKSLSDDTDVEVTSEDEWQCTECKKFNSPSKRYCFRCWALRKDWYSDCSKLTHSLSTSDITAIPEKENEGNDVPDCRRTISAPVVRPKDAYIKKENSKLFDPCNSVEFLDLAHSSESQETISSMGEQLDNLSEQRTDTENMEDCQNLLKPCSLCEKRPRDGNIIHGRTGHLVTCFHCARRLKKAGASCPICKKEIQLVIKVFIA
Target sequence (Q00987 whole entry, looked up): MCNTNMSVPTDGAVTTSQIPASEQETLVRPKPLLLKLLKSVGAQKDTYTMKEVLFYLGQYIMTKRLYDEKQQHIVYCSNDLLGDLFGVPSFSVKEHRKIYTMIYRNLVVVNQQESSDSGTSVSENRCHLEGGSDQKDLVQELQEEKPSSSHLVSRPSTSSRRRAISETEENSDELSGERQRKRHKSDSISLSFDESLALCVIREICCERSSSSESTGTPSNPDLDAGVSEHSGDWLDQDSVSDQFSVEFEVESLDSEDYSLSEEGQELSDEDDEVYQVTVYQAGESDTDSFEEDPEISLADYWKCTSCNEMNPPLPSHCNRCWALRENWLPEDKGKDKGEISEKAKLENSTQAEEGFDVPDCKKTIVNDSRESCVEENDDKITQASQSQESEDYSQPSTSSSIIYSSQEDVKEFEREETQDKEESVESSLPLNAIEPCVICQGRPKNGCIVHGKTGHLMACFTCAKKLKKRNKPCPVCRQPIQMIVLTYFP
Mdm2 MdmX conf: confirmation of human Mdm2/MdmX interaction inhibitors | 55% of 10,000 active | Mdm2-MdmX binding, luminescent assay | shares compounds with Mdm2 MdmX PPI | inhibition, % at 8 µM; in the data active = inhibition above about 40%
FLuc counter: counter-screen for Mdm2/MdmX inhibitors: full-length luciferase; 77% of 6,200 active; inhibition, % at 8 µM; AID 504607; shares compounds with Mdm2 MdmX PPI; SaOS-2 full-length luciferase counterscreen, luminescence;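 active = mean inhibition at 8 µM reaching about 37%, which flags the compound as non-specific, limit read from the data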;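 note: p53-null SaOS-2 cells with luciferase driven by a doxycycline-inducible promoter; compound on cells about two nights before reading with doxycycline added after day one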
An asterisk follows results filed as active; / = no result given. Sampled rows, rich in hits. Any-hit rate of the full collection: about 9.4%.

SMILES	L major viab	Beta cell apopt	T cruzi repl	CSC inhib	SKKanGAS inh	Mdm2 MdmX PPI	Mdm2 MdmX conf	others
CN1CCN2c3ncccc3Cc3ccccc3C2C1 (stereo not given)	/	/	5.1	1.4	-6.3	21.5	/
CCC(C)N(C(=O)CSc1nc(C)nc2ccccc12)C1CCS(=O)(=O)C1 (stereo not given)	/	-15.5	/	/	/	-0.2	/
COc1ccc(NC(=O)NNC(=O)c2ccc(-c3ccccc3)cc2)cc1	/	-2.7	-4.0	-5.0	-0.6	59.1*	28.3
O=C1NC(=O)/C(=C/c2ccccn2)S1	/	-2.4	2.4	-24.5	-1.4	-2.8	/
CCOC(=O)N1CCN(C(=O)c2cn(CC)c3ccc(S(=O)(=O)N4CC(C)CC(C)C4)cc3c2=O)CC1 (stereo not given)	-6.7	-7.8	12.7	-7.7	0.8	10.4	/
COC(=O)Cn1cc(/C=N/NC(=O)COc2cccc3cccnc23)c2ccccc21	-2.3	-12.6	-3.7	12.8	-3.0	8.8	/
COc1cc(OC)cc(C(=O)NC(=S)NNC(=O)c2cnccn2)c1	100.4*	84.7*	35.8	106.0*	35.2	59.6*	34.4
COc1ccc2oc(-c3ccc(NC(=O)c4ccc(N5CCOCC5)c([N+](=O)[O-])c4)cc3)nc2c1	-0.4	13.5	-26.6	8.7	8.4	56.3*	27.5
COCCN=C1N[C@@H](c2ccccc2)C(C(=O)OC)=C(C)N1Cc1ccccc1	/	-1.4	26.1	-6.2	-0.6	-3.0	/
O=C(NC1CCCCC1)c1cccc2c1C(=O)c1ccc(-c3ccc(OC(F)(F)F)cc3)cc1S2(=O)=O	/	40.2	/	/	/	71.4*	28.9	FLuc counter=79.0*
O=C(CN1CCCCC1)NCC(=O)Nc1ccc(F)c(F)c1F	/	-6.4	/	-11.0	/	-0.4	/
COc1ncc(-c2ccc3c(c2)S(=O)(=O)c2cccc(C(=O)NCc4ccco4)c2C3=O)cn1	/	-2.4	/	-6.1	/	53.0*	19.9
O=C1CC(=O)N(CCNc2ncc(C(F)(F)F)cc2Cl)C(=O)N1	-4.1	/	-5.7	-24.3	-5.8	22.6	/
CSc1ccccc1OCc1cc(C(=O)N2CCNC(=O)C2)no1	/	/	-13.8	0.2	35.8	7.8	/
COc1ccc(NC(=O)Cc2coc3cc(C)ccc23)cc1S(=O)(=O)N1CCOCC1	-5.7	-1.3	3.4	2.4	8.8	-33.7	/
COc1cc(/C=N/Nc2nc(Nc3ccccc3)nc(N3CCOCC3)n2)ccc1OC(=O)c1ccco1	22.2	-4.0	62.3*	13.7	28.6	51.9*	21.2
COc1cccc(C(=O)C2CCCN(Cc3cn(C)nc3-c3ccccc3)C2)c1 (stereo not given)	6.8	7.5	9.4	2.8	0.4	-10.9	/
O=C(c1ccc(S(=O)(=O)c2ccccc2Cl)c([N+](=O)[O-])c1)N1CCCCCC1	97.8*	34.9	-9.1	20.5	-12.5	50.5*	24.7
C=CCc1cccc([C@@H]2[C@@H](C)CC[C@H]3C(=O)N4[C@@H](c5cc(OC)c(OC)c(OC)c5)c5[nH]c6ccccc6c5C[C@H]4C(=O)N23)c1	18.8	3.2	46.9	17.2	25.9	71.5*	62.5*	FLuc counter=60.3*
COc1cccc2sc(N(CCN(C)C)C(=O)/C=C/c3cccs3)nc12	6.9	2.7	-3.9	5.9	-0.7	56.0*	27.4
Cc1cc(N/N=C/c2ccccc2O)nc(-c2ccccc2O)n1	53.1*	69.3	34.7	54.3	60.4*	72.1*	72.2*	FLuc counter=46.4*
Cn1cccc1/C=C1\SC(=Nc2ccccc2)NC1=O	/	7.2	-2.2	52.0	-2.2	34.2	/
O=C(Nc1ccc2oc(=O)ccc2c1)c1ccc(-c2ccccc2[N+](=O)[O-])o1	/	27.9	1.0	14.9	-0.8	62.0*	-7.5
Cc1noc(C)c1S(=O)(=O)N(CC(=O)NC1CCCC1)c1ccc(C(C)C)cc1	/	3.2	23.4	-7.6	1.0	13.5	/
CNS(=O)(=O)c1cc(NC(=O)c2cncn2-c2ccccc2)ccc1C	/	-3.7	2.1	17.7	-18.2	1.8	/
CCC(=O)Nc1ccc(C(=O)NCc2ccccn2)cc1	-1.9	-3.2	-3.7	-5.6	1.9	6.7	/
CNC(=O)NNC(=O)c1nc(-c2ccccc2)c(C)o1	/	-0.7	-8.0	7.6	5.3	6.6	/
CC(=O)Nc1sc(C)c(C)c1C(=O)OCC(=O)N(CC(C)C)c1c(N)n(Cc2ccccc2)c(=O)[nH]c1=O	/	-5.4	34.9	81.1*	27.7	100.2*	18.8
Cc1ccc(S(=O)(=O)Oc2ccccc2/C=N/NC(N)=S)cc1	-3.2	36.7	-24.4	52.0	0.0	53.6*	56.3*	FLuc counter=44.5*
